Measured values from ChEMBL document CHEMBL3244051, “15,15-Ketals of natural prostaglandins and prostaglandin analogues. Synthesis and biological activities” (1978).
The source made the active and inactive calls. The rule behind the calls is not given here.

Experiments:
[1] = […] activity in rat uterus assessed as uterine contraction relative to PGF2alpha; type: functional
Summary of the method: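 Isolated rat uterine horns held in salt solution matching extracellular fluid; contractions recorded isotonically as length change. One horn of each animal received test agent, the other the reference, in separate organ baths; n = 4 paired comparisons. Contraction height (mm) analysed by analysis of variance.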

Rattus norvegicus [2] = experiment: Abortifacient activity in sc dosed early pregnant Wistar rat assessed as decrease in serum progesterone level administered in benzyl benzoate and castor oil on day 4 to day 7 of gestation measured on day 3, 5, 7 and 9 of gestation by RIA relative to PGF2alpha; type: functional
Summary of the method: (§1)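 Female Wistar rats mated at proestrus; sperm in vaginal smear next day defines day 1 of gestation. Dosed sc in 0.2 mL oil (benzyl benzoate:castor oil 1:3) on days 4–7; 4 rats/group. Orbital plexus blood taken days 3, 5, 7, 9 for serum progesterone by RIA; rats killed day 9, uteri inspected for abortion.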

Rattus norvegicus [3] = experiment: Abortifacient activity in sc dosed early pregnant Wistar rat assessed as decrease in serum progesterone level measured per animal administered in benzyl benzoate and castor oil on day 4 to day 7 of gestation measured on day 3, 5, 7 and 9 of gestation by RIA; type: functional; summary of the method: as §1
Ileum = experiment: Contraction of guinea pig ileum relative to PGF2alpha; type: functional, Cavia porcellus

Compound | fold change (FC) [1] | fold change (FC) (Rattus norvegicus [2]) | Activity (Rattus norvegicus [3]) [mg/day] | fold change (FC) (Ileum) | Activity (Rattus norvegicus [2])
COC(=O)CCC/C=C\C[C@@H]1[C@@H](CCC2(COc3ccccc3)OCCO2)[C@H](O)C[C@@H]1O | >10 | 10 |  |  | 
CCCCC[C@H](O)/C=C/[C@@H]1[C@@H](C/C=C\CCCC(=O)O)[C@@H](O)C[C@H]1O [DINOPROST] |  |  | 0.3 |  | 
CCCCCC1(/C=C/[C@@H]2[C@@H](C/C=C\CCCC(=O)OC)[C@@H](O)C[C@H]2O)OCC(C)(C)CO1 | <0.1 | <0.3 |  |  | 
NC(CO)(CO)CO.O=C(O)CCC/C=C\C[C@@H]1[C@@H](/C=C/C2(COc3ccccc3)OCCO2)[C@H](O)C[C@@H]1O | >10 |  |  |  | 
CCCCCC1(/C=C/[C@@H]2[C@@H](C/C=C\CCCC(=O)OC)[C@@H](O)C[C@H]2O)OCCO1 | 5 | 1 |  | 0.1 | 
CCCCCC1(/C=C/[C@@H]2[C@@H](C/C=C\CCCC(=O)OC)[C@@H](O)C[C@H]2O)OCCCO1 | <0.1 | <0.3 |  |  | 
COC(=O)CCC/C=C\C[C@@H]1[C@@H](/C=C/C2(CCc3ccccc3)OCCO2)[C@H](O)C[C@@H]1O | >10 | 30 |  |  | 
CCCCCC1(/C=C/[C@@H]2[C@@H](C/C=C\CCCC(=O)O)[C@@H](O)C[C@H]2O)OCCO1 | 5 | 1 |  |  | 
CCCCOC(=O)CCC/C=C\C[C@@H]1[C@@H](/C=C/C2(COc3ccccc3)OCCO2)[C@H](O)C[C@@H]1O | 10 | 30 |  |  | 
COC(=O)CCC/C=C\C[C@@H]1[C@@H](/C=C/C2(c3ccc(Cl)cc3)OCCO2)[C@H](O)C[C@@H]1O | 10 | 10 |  |  | 
CCCCCC1(CC[C@@H]2[C@@H](C/C=C\CCCC(=O)OC)[C@@H](O)C[C@H]2O)OCCO1 | 1 | <0.3 |  |  | 
COC(=O)CCC/C=C\C[C@@H]1[C@@H](/C=C/C2(COc3ccc(F)cc3)OCCO2)[C@H](O)C[C@@H]1O | 10 | 10 |  |  | 
COC(=O)CCC/C=C\C[C@@H]1[C@@H](/C=C/C2(COc3cccc(C(F)(F)F)c3)OCCO2)[C@H](O)C[C@@H]1O | >10 | 10 |  | <0.1 | 
CCCCCC(/C=C/[C@@H]1[C@@H](C/C=C\CCCC(=O)OC)[C@@H](O)C[C@H]1O)(OC)OC | 0.1 | <0.1 |  | <0.1 | 
COC(=O)CCC/C=C\C[C@@H]1[C@@H](/C=C/C2(COc3ccccc3)OCCO2)[C@H](O)C[C@@H]1O | >10 | 100 |  | <0.1 | 
O=C(O)CCC/C=C\C[C@@H]1[C@@H](/C=C/C2(COc3ccccc3)OCCO2)[C@H](O)C[C@@H]1O [ETIPROSTON] | 10 | 10 |  | 0.1 | 
O=C(O)CCC/C=C\C[C@@H]1[C@@H](/C=C/C2(COc3ccccc3)OCCO2)[C@H](O)C[C@@H]1O |  |  |  |  | Active
